Reference: paper PMC3061239 (Bioconjugate chemistry, 2010)
Values belong to the compound of their own block, whether it stands above or below them.

What was measured:
[1] = Biodistribution of [^18F]7 in rats after i.v. injection; format: in vivo, Sprague-Dawley rats; conditions: for Distribution, blood / Distribution, bone / Distribution, brain / Distribution, fat / Distribution, heart / Distribution, kidney / Distribution, liver / Distribution, lung / Distribution, muscle / Distribution, pancreas / Distribution, spleen: male Sprague-Dawley rats, mean ± SD
Summary of the method: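 Adult male Sprague-Dawley rats (170–250 g) under 2–3 % isoflurane/O2 received ~20–25 μCi/100 μL tracer (formulated in 3% HSA) via lateral tail vein. Killed at 5, 30, 60, 120 min, 4–8 rats per time; bone and fat taken only at 5 and 60 min (4 rats). Tissues weighed and gamma-counted alongside injectate standard dilution. Expressed as %ID/g, mean ± SD; Student's t-test.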

[2] = MicroPET imaging, myocardial tissue time-activity curves; format: in vivo; conditions: male Sprague-Dawley rats
[3] = 5 min; cited from earlier work
[4] = 5 min post-i.v. injection, rats

Ratio of activity heart:blood [1, 4]: 2.55 | Ratio of activity heart:skeletal muscle [1, 4]: 8.3 | Uptake in heart at 30 min as percentage of the 5 min activity ([1]; 30 min post injection vs 5 min, rats): 35% | Uptake in heart relative to blood ([1]; 120 min post injection, rats): approximately 1.4 fold | Distribution, blood ([1]; 5 min post i.v. injection): 0.76 ± 0.05 %ID/gram | Distribution, blood ([1]; 30 min post i.v. injection): 0.75 ± 0.06 %ID/gram | Distribution, blood ([1]; 60 min post i.v. injection): 0.56 ± 0.06 %ID/gram | Distribution, blood ([1]; 120 min post i.v. injection): 0.26 ± 0.06 %ID/gram | metabolic defluorination (bone activity) ([1]; bone activity between 5 and 60 min, rats): no significant metabolic defluorination | Distribution, bone ([1]; 5 min post i.v. injection): 0.28 ± 0.01 %ID/gram | Distribution, bone ([1]; 60 min post i.v. injection): 0.33 ± 0.06 %ID/gram | Distribution, brain ([1]; 5 min post i.v. injection): 0.11 ± 0.01 %ID/gram | Distribution, brain ([1]; 30 min post i.v. injection): 0.13 ± 0.01 %ID/gram | Distribution, brain ([1]; 60 min post i.v. injection): 0.10 ± 0.01 %ID/gram | Distribution, brain ([1]; 120 min post i.v. injection): 0.06 ± 0.01 %ID/gram | Distribution, fat ([1]; 5 min post i.v. injection): 0.14 ± 0.02 %ID/gram | Distribution, fat ([1]; 60 min post i.v. injection): 0.17 ± 0.01 %ID/gram | Increase of activity in fat ([1]; from 5 to 60 min, rats, P = 0.04): 20% | Distribution, heart ([1]; 5 min post i.v. injection): 2.00 ± 0.44 %ID/gram | Distribution, heart ([1]; 30 min post i.v. injection): 0.72 ± 0.10 %ID/gram | Distribution, heart ([1]; 60 min post i.v. injection): 0.86 ± 0.28 %ID/gram | Distribution, heart ([1]; 120 min post i.v. injection): 0.34 ± 0.04 %ID/gram | Distribution, kidney ([1]; 5 min post i.v. injection): 1.30 ± 0.09 %ID/gram | Distribution, kidney ([1]; 30 min post i.v. injection): 1.26 ± 0.08 %ID/gram | Distribution, kidney ([1]; 60 min post i.v. injection): 1.02 ± 0.15 %ID/gram | Distribution, kidney ([1]; 120 min post i.v. injection): 0.52 ± 0.07 %ID/gram | Distribution, liver ([1]; 5 min post i.v. injection): 2.71 ± 0.37 %ID/gram | Distribution, liver ([1]; 30 min post i.v. injection): 1.39 ± 0.09 %ID/gram | Distribution, liver ([1]; 60 min post i.v. injection): 0.81 ± 0.10 %ID/gram | Distribution, liver ([1]; 120 min post i.v. injection): 0.49 ± 0.07 %ID/gram | Distribution, lung ([1]; 5 min post i.v. injection): 1.26 ± 0.32 %ID/gram | Distribution, lung ([1]; 30 min post i.v. injection): 0.87 ± 0.06 %ID/gram | Distribution, lung ([1]; 60 min post i.v. injection): 0.95 ± 0.27 %ID/gram | Distribution, lung ([1]; 120 min post i.v. injection): 0.52 ± 0.06 %ID/gram | Distribution, muscle ([1]; 5 min post i.v. injection): 0.23 ± 0.03 %ID/gram | Distribution, muscle ([1]; 30 min post i.v. injection): 0.24 ± 0.04 %ID/gram | Distribution, muscle ([1]; 60 min post i.v. injection): 0.21 ± 0.02 %ID/gram | Distribution, muscle ([1]; 120 min post i.v. injection): 0.12 ± 0.01 %ID/gram | Distribution, pancreas ([1]; 5 min post i.v. injection): 0.73 ± 0.07 %ID/gram | Distribution, pancreas ([1]; 30 min post i.v. injection): 0.50 ± 0.03 %ID/gram | Distribution, pancreas ([1]; 60 min post i.v. injection): 0.42 ± 0.04 %ID/gram | Distribution, pancreas ([1]; 120 min post i.v. injection): 0.28 ± 0.02 %ID/gram | Distribution, spleen ([1]; 5 min post i.v. injection): 0.94 ± 0.05 %ID/gram | Distribution, spleen ([1]; 30 min post i.v. injection): 0.63 ± 0.07 %ID/gram | Distribution, spleen ([1]; 60 min post i.v. injection): 0.57 ± 0.11 %ID/gram | Distribution, spleen ([1]; 120 min post i.v. injection): 0.40 ± 0.06 %ID/gram | accumulation in bone on PET images [2]: no evidence of accumulation in bone
Structure (SMILES): O=C(O)CCCCCCCCCCCCCCc1ccc(OCC[18F])cc1 [[^18F]7, 15-(4-(2-[^18F]fluoroethoxy)phenyl)pentadecanoic acid]

Structure (SMILES): CCCCCCCCC([18F])CCCCC1CC1CC(=O)O (racemic) [[^18F]FCPHA, trans-9-(RS)-[^18F]fluoro-3,4-(RS,RS) methyleneheptadecanoic acid]
uptake in rat myocardium [3]: approximately 1.5 %ID/gram tissue
